Source: PubChem (several laboratories)
This excerpt belongs to a sample that is enriched for hits.
CHOP inh: blocks CHOP induction under ER stress; inhibition, % at 10 µM; hit rate 3.8% among 220,000; CHO-K1 CHOP-promoter luciferase, tunicamycin-induced, 15-18 h;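 active means compounds that reduced the stress-induced luciferase reporter signal by more than about 70% of percent inhibition, limit read from the data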
XBP1 UPR activ: adaptive UPR (XBP1) activation; CHO-XBP1 luciferase reporter, IRE1-XBP1 UPR activation, luminescence; percent of tunicamycin response, DMSO as zero; activation, % at 20 µM; hit rate 0.33% among 330,000; AID 463104;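 active means versus positive control, 20 µM dose yields 30% or more activation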
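Assay system: CHO-XBP1 luciferase reporter cells; Schedule: 6 h treatment, 37 °C; Detection: glow luminescence from Steady-Glo reagent; Benchmarks: high control tunicamycin 10 µg/mL final, low control DMSO vehicle only.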
CHOP UPR activ: activators of apoptotic arm of unfolded protein response (CHOP); CHO-CHOP luciferase reporter, UPR activation, luminescence; percent of tunicamycin response over DMSO baseline; activation, % at 10 µM; hit rate 0.34% among 330,000;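 active means at 10 µM dose, activation of 40% or more, normalized to positive control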
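assay system = CHO CHOP reporter cells | amount = 500 CHO-CHOP cells per well | buffer or medium = F12 with 10% FBS | incubation = 16-18 h cell attachment, then 6 h compound exposure, 37 °C | detection = luminescence read with Steady-Glo | read-out = percent activation relative to tunicamycin control | controls = tunicamycin high control, DMSO low control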
PvdQ acylase: P. aeruginosa PvdQ acylase inhibition | inhibition, % at 10 µM | AID 488965 | purified PvdQ acylase, fluorescence plate reader | hit rate 0.063% among 340,000; in the data active means inhibition above about 30%, passing the limit was not always enough
A number is an active result; 0 = inactive; - = no result shown.

SMILES	CHOP inh	XBP1 UPR activ	CHOP UPR activ	PvdQ acylase
CCOc1cc([C@@H]2C[C@H]3CN(c4ccccc4)C(=O)[C@]34CCCN24)ccc1OC	84.2	0	0	0
O=C(NCc1cccc(Cl)c1)c1cnn2c1NC(c1ccco1)CC2C(F)(F)F (stereo not given)	91	0	0	0
CC(=O)c1sc(N/N=C\c2cccc(Br)c2)nc1C	81	0	0	0
Cc1ccc(C2NC(c3ccc(C)cc3)C(C)C(=NO)C2C)cc1 (stereo not given)	84.4	0	0	0
COc1ccc(N(CC(=O)NCC2CCCO2)S(=O)(=O)c2ccccc2)cc1OC (stereo not given)	-	0	0	0
C=CCSC(=S)NC1CCS(=O)(=O)C1 (stereo not given)	70	0	0	0
NC(=O)CC(NC(=O)Cc1ccc(Br)cc1)c1ccc(NC2CCCC2)c([N+](=O)[O-])c1 (stereo not given)	83.8	0	0	0
Cc1ccc(C(C)C)c(OCC(=O)OCc2c(C)noc2C)c1	83	0	0	0
O=C(c1cnc(N2CCN(c3ccccn3)CC2)c2ccccc12)N1CCN(c2cccc(Cl)c2)CC1	77.2	0	0	0
CCCCCCNS(=O)(=O)c1ccc(Cl)s1	87	0	0	0
CC(C(=O)N1CCN(c2ccc(Cl)cc2)CC1)c1ncc(C(F)(F)F)cc1Cl (stereo not given)	71	0	0	0
O=C(CN1C(=O)C2C3C=CC(C4CC34)C2C1=O)Oc1ccccc1 (stereo not given)	0	0	0	34
O=Cc1ccc(OCc2cccc(C(F)(F)F)c2)cc1O	0	0	0	0
O=C(Nc1ccc(N2CCN(C(=O)c3ccc(Cl)cc3)CC2)cc1)c1ccc(Br)o1	77	0	0	0
COc1ccccc1Oc1ccc(-c2cnc3ccccc3n2)cc1[N+](=O)[O-]	0	0	0	0
Cc1c(NC(=O)CNCc2ccc3c(c2)OCO3)c(=O)n(-c2ccccc2)n1C	0	0	0	0
O=C(C[C@H]1C[C@H](C(=O)N2CCOCC2)[C@@]2(CCC3CCCC3)c3[nH]c4ccc(Cl)cc4c3CCN2C1=O)NCCCn1ccnc1	-	0	0	0
C(=N\Nc1nc(-c2cccnc2)nc2ccccc12)/c1ccccc1	0	0	0	-
O=C(/C=C\c1ccccc1)Nc1ccc(NC(=O)c2ccco2)cc1	95	0	0	0
COc1cc(OC)cc(-c2c(C#Cc3ccsc3)c3cc(-c4cccc5[nH]ccc45)ccc3n2C)c1	-	0	0	0
CCOc1ccc(CN2CCCC(CNC(=O)c3ccc(F)cc3)C2)cc1CO (stereo not given)	0	0	0	0
CC(=O)NC1=CC(=C[N+](=O)[O-])C=C1O	-	-	-	0
Cc1ccc(-c2nnn(CC(=O)N(Cc3cccs3)C(C(=O)NC(C)(C)C)c3ccc(C)o3)n2)o1 (stereo not given)	76	0	0	0
CCCCCC1CC(CC(=O)NC(=S)Nc2ccc([N+](=O)[O-])cc2)C(=O)O1 (stereo not given)	85	0	0	0
CSc1ccc(/C=C(/NC(=O)c2ccc(C)cc2)C(=O)Nc2cccc(F)c2)cc1	0	0	0	0
SMILES	CHOP inh	XBP1 UPR activ	CHOP UPR activ	PvdQ acylase
CC(NC(=O)c1ccco1)C(=O)OCC(=O)c1ccc(Cl)s1 (stereo not given)	0	0	0	0
CCCCCc1ccc(OCCC[n+]2ccccc2)c(CCCCC)c1	0	0	0	0
CCC1CCCCN1c1nc2c(C=O)c(C)nn2c2ccccc12 (stereo not given)	88.8	0	0	0
Cc1ccc(C(=O)N/N=C/c2ccc([N+](=O)[O-])s2)cc1	70	0	0	0
Cc1ccc2c(c1)c1c3n2CCN(C(=O)CN2CCN(C)CC2)C3CCC1 (stereo not given)	0	0	0	0
Cc1cnc(NC(=O)C2CC(=O)N(c3cccc(Cl)c3)C2)s1 (stereo not given)	-	0	0	0
Cn1c(-c2cc(Cl)ccc2O)nc2c1c(=O)[nH]c(=O)n2Cc1ccccc1	0	0	0	0
COC(=O)c1ccc(OC(=O)CS(=O)c2ccccc2[N+](=O)[O-])cc1 (stereo not given)	0	0	0	0
NS(=O)(=O)c1ccc(CCNC(=O)CN2CCCCCC2)cc1	0	0	0	0
O=C(CN1C(=O)/C(=C\C=C\c2ccccc2)SC1=S)Nc1ccc(F)cc1	89	0	0	0
Cc1ccc(C2CC(=O)C(C=NCCN3CCN(C(=S)Nc4ccc(F)cc4)CC3)=C(O)C2)cc1 (stereo not given)	0	0	0	0
Cn1cc(C(c2ccccn2)c2cn(C)c3ccccc23)c2ccccc21	78	0	0	0
CC(=O)c1ccc(NC(=O)COC(=O)c2c3c(nc4ccccc24)/C(=C\c2cccs2)CCC3)cc1	76.8	0	0	0
CCOC(=O)c1ccc(NC(=O)c2n[nH]c(=O)c3ccccc23)cc1	0	0	0	0
O=S(=O)(c1ccc(F)cc1)N(CCO)CC(O)Cn1c2ccccc2c2ccccc21 (stereo not given)	72.6	0	0	0
O=C(NC1CCCc2ccccc21)C1CCCC1 (stereo not given)	-	0	0	0
O=C(Nc1ccc2oc(=O)ccc2c1)c1ccc(-c2ccc(Cl)cc2)o1	0	0	0	0
O=C1C2C3C=CC(CC3)C2C(=O)N1/N=C/c1c(O)ccc2ccccc12 (stereo not given)	72	0	0	0
CCOC(=O)c1c(C)[nH]c(C(=O)CSc2nnc(-c3cccs3)n2Cc2ccccc2)c1C	78.8	0	0	0
O=C1CCCC/C=C\C[C@H](CC(=O)N(CCO)Cc2ccccc2)C(=O)NCCO1	-	0	0	0
NC(=O)CC(NC(=O)Cc1cccc2ccccc12)c1ccc(NCCc2ccc(F)cc2)c([N+](=O)[O-])c1 (stereo not given)	0	0	0	0
COCC(=O)OC/C(O)=C(\C#N)c1nc2ccccc2[nH]1	0	0	0	0
O=C(Nc1ccc2oc(-c3cccc(F)c3)nc2c1)c1ccccc1F	73	0	0	0
Cc1cc(/C=C2/NC(=O)N(Cc3ccccc3F)C2=O)c(C)n1C(C)C	72.5	0	0	0
Cc1cc(C(=O)COC(=O)Cc2ccc(Br)cc2)c(C)n1C	-	0	0	0
SMILES	CHOP inh	XBP1 UPR activ	CHOP UPR activ	PvdQ acylase
CC(C)(C)c1ccc(C(=O)Nc2ccccc2NC(=O)c2ccco2)cc1	72	0	0	0
N#Cc1ccccc1NC(=O)C1SC(=Nc2ccccc2)C(C(=O)Nc2ccc(Cl)cc2)=C1N (stereo not given)	100	0	0	0
CN(C)/C=C1\C(=O)ON=C1c1ccccc1	0	0	0	0
CNC[C@H]1Oc2ccc(NC(=O)C3CCCCC3)cc2CC(=O)N([C@H](C)CO)C[C@@H]1C	-	0	0	0
O=C(C(Cc1ccccc1)n1cccc1)N1CCN(c2ccccc2)CC1 (stereo not given)	78	0	0	0
CCCCSc1nnc(-c2ccccc2)c2ccccc12	82.3	0	0	0
COc1cc(C(=O)NCC(c2ccc(F)cc2)N2CCOCC2)ccc1OCc1ccccc1Cl (stereo not given)	-	0	0	0
